Holding throughout (test): competitive ABPP of PAFAH2 versus anti-target hydrolases – cell lysate, fluorescence, gel-based ABPP, BW5147 T-cell proteome, powder samples, late-stage follow-up (AID 504513);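 further: 0% = DMSO-only band intensity and 100% = blank gel background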
Experiment [1] concerns ESD. The note with it: BW5147 mouse T-cell proteome, FP-Rh gel ABPP, stronger effect = higher value. The method, boiled down:
(§1)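 Assay system: murine BW5147 T-cell soluble lysate, PAFAH2 and anti-target serine hydrolases / Quantity: 1 mg/mL soluble protein / Schedule: 30 min compound, 30 min probe at 25 °C / Also added: FP-Rh probe at 2 µM / Controls: DMSO high, gel background low / Signal: in-gel fluorescence of probe-labelled bands, integrated optical density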

For experiment [2], the target named is Platelet-activating factor acetylhydrolase 2, cytoplasmic (Mus musculus) (UniProt Q8VDG7). As to conditions: FP-Rh gel ABPP, stronger effect = higher value. The method, boiled down: as §1
The subject of experiment [3] is ABHD11. As to conditions: BW5147 mouse T-cell proteome, FP-Rh gel ABPP, stronger effect = higher value. The method, boiled down:
as §1

Experiment [4] relates to APEH. The note with it: BW5147 mouse T-cell proteome, FP-Rh gel ABPP, stronger effect = higher value. The method, boiled down:
as §1

Experiment [5] deals with LYPLA1. The note with it: BW5147 mouse T-cell proteome, FP-Rh gel ABPP, stronger effect = higher value. The method, boiled down:
as §1

Calls of active or inactive are those of the source.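 How the source made its calls: active means PAFAH2 inhibition at least 50% at 0.2 µM with under 50% on each related off-target enzyme; inactive means the rest, including PAFAH2 hits that also hit off-targets.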

One may read the inhibition as the relative decrease from the control value, in per cent.

Sequence of Platelet-activating factor acetylhydrolase 2, cytoplasmic (Mus musculus) (Q8VDG7 whole entry, looked up): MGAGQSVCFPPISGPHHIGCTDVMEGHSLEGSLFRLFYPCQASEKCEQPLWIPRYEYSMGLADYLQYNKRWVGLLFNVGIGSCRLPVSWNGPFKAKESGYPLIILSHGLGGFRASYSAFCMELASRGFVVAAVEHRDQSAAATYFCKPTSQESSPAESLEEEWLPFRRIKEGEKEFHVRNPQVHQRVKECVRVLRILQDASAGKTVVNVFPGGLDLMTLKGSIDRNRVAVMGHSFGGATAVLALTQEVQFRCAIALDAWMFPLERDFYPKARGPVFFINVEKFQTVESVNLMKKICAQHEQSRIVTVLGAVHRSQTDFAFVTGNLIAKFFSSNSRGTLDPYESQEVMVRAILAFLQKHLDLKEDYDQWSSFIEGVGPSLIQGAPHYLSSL

Regarding `CN(C)C(=O)n1ccnn1`, the inhibition is 0% (inactive) in experiment [1] (at 1 µM); 0% in experiment [1] (inhibition, at 0.02 µM); 0% in experiment [1] (inhibition, at 0.2 µM); 0% (inactive) in experiment [2] (PAFAH2, at 1 µM); 0% in experiment [2] (PAFAH2, inhibition, at 0.02 µM); 0% in experiment [2] (PAFAH2, inhibition, at 0.2 µM). For the same molecule, the inhibition in experiment [3] (at 1 µM) is 0% (inactive); in experiment [3] (inhibition, at 0.02 µM) it was 0%; in experiment [3] (inhibition, at 0.2 µM), 0%; in experiment [4] (at 1 µM) it was 0% (inactive); in experiment [4] (inhibition, at 0.02 µM), 0%; in experiment [4] (inhibition, at 0.2 µM) it was 0%. Further, the inhibition was 0% (inactive) in experiment [5] (at 1 µM); 0% in experiment [5] (inhibition, at 0.02 µM); 0% in experiment [5] (inhibition, at 0.2 µM).

In the case of `COc1ccc2cc(-c3cnn(C(=O)N4CCCC4)n3)ccc2c1`, the inhibition is 0% (inactive) in experiment [1] (at 1 µM); 0% in experiment [1] (inhibition, at 0.02 µM); 0% in experiment [1] (inhibition, at 0.2 µM); 100% in experiment [2] (PAFAH2, at 1 µM); 0% in experiment [2] (PAFAH2, inhibition, at 0.02 µM); 100% in experiment [2] (PAFAH2, inhibition, at 0.2 µM). The inhibition in experiment [3] (at 1 µM) is 0% (inactive); in experiment [3] (inhibition, at 0.02 µM) it was 0%; in experiment [3] (inhibition, at 0.2 µM) it was 0%; in experiment [4] (at 1 µM), 100% (inactive); in experiment [4] (inhibition, at 0.02 µM) it was 0%; in experiment [4] (inhibition, at 0.2 µM) it was 25%. Also, the inhibition in experiment [5] (at 1 µM) was 0% (inactive); in experiment [5] (inhibition, at 0.02 µM), 0%; in experiment [5] (inhibition, at 0.2 µM), 0%.

For `O=C(N1CCOCC1)n1ncc(-c2ccccc2)n1`, the inhibition in experiment [1] (at 1 µM) was 0% (inactive); in experiment [1] (inhibition, at 0.02 µM), 0%; in experiment [1] (inhibition, at 0.2 µM) it was 0%; in experiment [2] (PAFAH2, at 1 µM), 75%; in experiment [2] (PAFAH2, inhibition, at 0.02 µM), 25%; in experiment [2] (PAFAH2, inhibition, at 0.2 µM), 50%. Moreover, the inhibition in experiment [3] (at 1 µM) is 100%; in experiment [3] (inhibition, at 0.02 µM), 50%; in experiment [3] (inhibition, at 0.2 µM) it was 100%; in experiment [4] (at 1 µM), 50% (inactive); in experiment [4] (inhibition, at 0.02 µM) it was 0%; in experiment [4] (inhibition, at 0.2 µM), 25%. The inhibition in experiment [5] (at 1 µM) was 0% (inactive); in experiment [5] (inhibition, at 0.02 µM), 0%; in experiment [5] (inhibition, at 0.2 µM), 0%.

As for `O=C(N1CCCC1)n1ncc(C(O)(c2ccccc2)c2ccccc2)n1`, the inhibition in experiment [1] (at 1 µM) is 0% (inactive); in experiment [1] (inhibition, at 0.02 µM) it was 0%; in experiment [1] (inhibition, at 0.2 µM), 0%; in experiment [2] (PAFAH2, at 1 µM), 100%; in experiment [2] (PAFAH2, inhibition, at 0.02 µM), 0%; in experiment [2] (PAFAH2, inhibition, at 0.2 µM) it was 100%. The inhibition in experiment [3] (at 1 µM) was 100%; in experiment [3] (inhibition, at 0.02 µM), 0%; in experiment [3] (inhibition, at 0.2 µM) it was 100%; in experiment [4] (at 1 µM), 100%; in experiment [4] (inhibition, at 0.02 µM), 0%; in experiment [4] (inhibition, at 0.2 µM), 100%. In addition, the inhibition in experiment [5] (at 1 µM) was 0% (inactive); in experiment [5] (inhibition, at 0.02 µM), 0%; in experiment [5] (inhibition, at 0.2 µM), 0%.

As for `O=C(N1CCCC1)n1ncc(-c2ccc(Oc3ccccc3)cc2)n1`, the inhibition in experiment [1] (at 1 µM) is 0% (inactive); in experiment [1] (inhibition, at 0.02 µM), 0%; in experiment [1] (inhibition, at 0.2 µM) it was 0%; in experiment [2] (PAFAH2, at 1 µM), 100%; in experiment [2] (PAFAH2, inhibition, at 0.02 µM) it was 100%; in experiment [2] (PAFAH2, inhibition, at 0.2 µM), 100%. The inhibition is 0% (inactive) in experiment [3] (at 1 µM); 0% in experiment [3] (inhibition, at 0.02 µM); 0% in experiment [3] (inhibition, at 0.2 µM); 100% in experiment [4] (at 1 µM); 0% in experiment [4] (inhibition, at 0.02 µM); 100% in experiment [4] (inhibition, at 0.2 µM). Besides, the inhibition in experiment [5] (at 1 µM) is 0% (inactive); in experiment [5] (inhibition, at 0.02 µM), 0%; in experiment [5] (inhibition, at 0.2 µM), 0%.

As for `C=CCN(CC=C)C(=O)n1ccnn1`, the inhibition in experiment [1] (at 1 µM) is 0% (inactive); in experiment [1] (inhibition, at 0.02 µM), 0%; in experiment [1] (inhibition, at 0.2 µM), 0%; in experiment [2] (PAFAH2, at 1 µM) it was 0% (inactive); in experiment [2] (PAFAH2, inhibition, at 0.02 µM), 0%; in experiment [2] (PAFAH2, inhibition, at 0.2 µM) it was 0%. In addition, the inhibition is 100% (inactive) in experiment [3] (at 1 µM); 0% in experiment [3] (inhibition, at 0.02 µM); 0% in experiment [3] (inhibition, at 0.2 µM); 0% (inactive) in experiment [4] (at 1 µM); 0% in experiment [4] (inhibition, at 0.02 µM); 0% in experiment [4] (inhibition, at 0.2 µM). Further, the inhibition in experiment [5] (at 1 µM) was 0% (inactive); in experiment [5] (inhibition, at 0.02 µM) it was 0%; in experiment [5] (inhibition, at 0.2 µM), 0%.

(Values after PubChem BioAssay AID504513 (The Scripps Research Institute Molecular Screening Center, 2011).)
